From ChEMBL document CHEMBL3352559, “Synthesis and pharmacological investigation of aralkyl diamine derivatives as potential triple reuptake inhibitors” (Eur J Med Chem, 2014)

Key:
[1] = target: T1, Sodium-dependent dopamine transporter (Homo sapiens, UniProt Q01959); assay: Inhibition of [3H]-DA uptake in human dopamine transporter expressed in HEK293 cells by scintillation counting; format: cell-based
[2] = target: T2, Sodium-dependent noradrenaline transporter (Homo sapiens, UniProt P23975); assay: Inhibition of [3H]-NE uptake in human norepinephrine transporter expressed in HEK293 cells by scintillation counting; format: cell-based
[3] = target: T3, Sodium-dependent serotonin transporter (Homo sapiens, UniProt P31645); assay: Inhibition of [3H]-serotonin uptake in human SERT expressed in HEK293 cells by scintillation counting; format: cell-based
Target sequence in this assay (P31645 whole entry): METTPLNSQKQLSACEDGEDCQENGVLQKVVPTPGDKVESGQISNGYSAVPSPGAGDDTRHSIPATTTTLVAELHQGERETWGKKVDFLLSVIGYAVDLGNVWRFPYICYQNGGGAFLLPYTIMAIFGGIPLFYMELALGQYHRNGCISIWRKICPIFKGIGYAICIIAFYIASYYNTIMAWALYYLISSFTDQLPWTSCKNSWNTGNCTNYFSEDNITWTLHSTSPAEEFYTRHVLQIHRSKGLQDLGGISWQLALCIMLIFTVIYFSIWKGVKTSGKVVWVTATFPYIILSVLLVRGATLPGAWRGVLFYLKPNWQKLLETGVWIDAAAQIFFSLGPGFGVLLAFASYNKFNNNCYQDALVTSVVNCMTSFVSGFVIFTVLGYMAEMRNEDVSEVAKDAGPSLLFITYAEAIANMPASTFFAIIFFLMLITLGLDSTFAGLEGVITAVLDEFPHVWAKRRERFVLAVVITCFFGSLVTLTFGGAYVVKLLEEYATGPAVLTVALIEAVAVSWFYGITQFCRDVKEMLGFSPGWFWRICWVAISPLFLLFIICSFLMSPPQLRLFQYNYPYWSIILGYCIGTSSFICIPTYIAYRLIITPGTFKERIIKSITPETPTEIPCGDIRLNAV

[4] = target: T3, Sodium-dependent serotonin transporter; assay: Inhibition of [3H]-serotonin uptake in human SERT expressed in HEK293 cells at 10 uM by scintillation counting; format: cell-based
Target sequence in this assay (P31645 whole entry, looked up): as the sequence (P31645 whole entry) above

[5] = target: T1, Sodium-dependent dopamine transporter; assay: Inhibition of [3H]-DA uptake in human dopamine transporter expressed in CHO cells at 10 uM by scintillation counting
[6] = target: T2, Sodium-dependent noradrenaline transporter; assay: Inhibition of [3H]-NE uptake in human norepinephrine transporter expressed in HEK293 cells at 10 uM by scintillation counting; format: cell-based
Rattus norvegicus [7] = assay: Toxicity in rat assessed as effect on locomotion at 20 mg/kg, po after 60 mins by spontaneous locomotor test; format: organism-based; parameters: dose 20 mg/kg, route oral; details: in vivo, 1 h
Method in brief: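 Rats dosed orally at 20 mg/kg, with vehicle and venlafaxine 30 mg/kg PO as controls; 60 min later placed singly in novel 40×40×50 cm cages under dim light with sound attenuation; activity recorded automatically in 5 min bins over 30 min; mean ± SEM.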

Rattus norvegicus [8] = assay: Antidepressant activity in rat assessed as reduction in immobility time at 10 mg/kg, po by forced swimming test relative to control; format: functional
Method in brief: (§1)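 Male rats dosed orally at 5, 10 or 20 mg/kg alongside vehicle and venlafaxine 30 mg/kg PO groups. 1 h post-dose, each rat placed in a glass cylinder (40 cm × 18 cm) holding 15 cm of 25 ± 1 °C water. Immobility time recorded over a 6 min trial; significant main effects followed by post hoc Fisher's test.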

Rattus norvegicus [9] = assay: Antidepressant activity in rat assessed as reduction in immobility time at 5 mg/kg, po by forced swimming test relative to control; format: functional; method in brief: as §1
Rattus norvegicus [10] = assay: Antidepressant activity in po dosed rat assessed as reduction in immobility time by forced swimming test; format: functional, organism-based; method in brief: as §1
Rattus norvegicus [11] = assay: Antidepressant activity in rat assessed as reduction in immobility time at 20 mg/kg, po by forced swimming test relative to control; format: functional; method in brief: as §1
Rattus norvegicus [12] = assay: Antidepressant activity in rat assessed as reduction in immobility time at 30 mg/kg, po by forced swimming test relative to control; format: functional
Method in brief: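 Male rats were dosed PO with vehicle or compound. After 1 h each rat was placed in a clear glass cylinder (40 cm tall × 18 cm diameter) holding water at 25 ± 1 °C, 15 cm deep. Immobility time was recorded over a 6 min trial and compared with vehicle. Significant main effects were followed by Fisher's post hoc test.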

Rattus norvegicus [13] = assay: Toxicity in rat assessed as effect on locomotion at 30 mg/kg, po after 60 mins by spontaneous locomotor test; format: organism-based; parameters: dose 30 mg/kg, route oral; details: in vivo, 1 h
Method in brief: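 Rats were dosed PO. 60 min later each was placed alone in an unfamiliar 40 cm × 40 cm × 50 cm plastic cage under dim light and sound attenuation. Spontaneous activity was monitored automatically at 5 min intervals for up to 30 min. Results are mean ± SEM versus vehicle.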

T1 sequence (Q01959 whole entry): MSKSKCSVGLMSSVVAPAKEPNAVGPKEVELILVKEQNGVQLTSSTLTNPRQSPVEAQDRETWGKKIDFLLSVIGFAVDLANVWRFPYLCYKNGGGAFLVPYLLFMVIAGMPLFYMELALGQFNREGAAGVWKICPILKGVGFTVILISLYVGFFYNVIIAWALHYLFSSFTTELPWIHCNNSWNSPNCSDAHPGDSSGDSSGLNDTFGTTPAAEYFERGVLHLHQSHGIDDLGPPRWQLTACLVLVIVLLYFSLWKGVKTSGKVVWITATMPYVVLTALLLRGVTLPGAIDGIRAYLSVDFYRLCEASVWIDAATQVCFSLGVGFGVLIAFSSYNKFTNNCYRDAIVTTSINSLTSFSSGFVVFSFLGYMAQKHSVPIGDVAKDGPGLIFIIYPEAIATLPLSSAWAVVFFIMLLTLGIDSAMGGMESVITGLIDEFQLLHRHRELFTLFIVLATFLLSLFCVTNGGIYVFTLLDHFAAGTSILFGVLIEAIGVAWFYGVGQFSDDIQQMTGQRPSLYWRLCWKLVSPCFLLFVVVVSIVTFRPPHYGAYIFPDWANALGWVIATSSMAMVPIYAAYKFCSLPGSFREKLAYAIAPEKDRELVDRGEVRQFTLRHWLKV
T2 sequence (P23975 whole entry): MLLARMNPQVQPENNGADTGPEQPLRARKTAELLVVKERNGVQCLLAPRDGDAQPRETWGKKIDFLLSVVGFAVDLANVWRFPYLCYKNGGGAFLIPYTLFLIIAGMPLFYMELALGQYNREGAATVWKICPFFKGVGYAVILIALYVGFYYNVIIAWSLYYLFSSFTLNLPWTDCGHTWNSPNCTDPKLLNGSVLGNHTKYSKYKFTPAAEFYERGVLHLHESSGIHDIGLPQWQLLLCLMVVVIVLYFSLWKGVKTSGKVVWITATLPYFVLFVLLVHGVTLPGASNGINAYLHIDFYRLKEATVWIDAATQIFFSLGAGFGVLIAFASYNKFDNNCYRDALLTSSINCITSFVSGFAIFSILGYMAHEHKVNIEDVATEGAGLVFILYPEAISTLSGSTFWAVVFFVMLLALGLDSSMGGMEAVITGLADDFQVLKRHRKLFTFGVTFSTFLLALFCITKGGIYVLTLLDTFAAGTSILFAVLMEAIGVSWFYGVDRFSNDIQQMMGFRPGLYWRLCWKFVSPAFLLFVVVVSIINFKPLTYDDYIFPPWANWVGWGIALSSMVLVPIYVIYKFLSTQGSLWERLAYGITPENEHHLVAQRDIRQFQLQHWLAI

| SMILES | IC50 [2] [nM] | IC50 [3] [nM] | inhibition [4] [%] | inhibition [5] [%] | inhibition [6] [%] | further results |
| --- | --- | --- | --- | --- | --- | --- |
| COc1ccc2cc(C(CCN(C)C)N3CCCC3)ccc2c1Cl (centres undefined) | 374 | 338 |  |  |  | IC50 [1]: 8190 nM |
| CN(C)CCC(c1ccc(F)cc1)N1CCCCC1 (centres undefined) |  |  | 62.7 | 40.1 | 87.6 |  |
| CN(C)CCC(c1csc2ccccc12)N1CCCC1 (centres undefined) | 250 | 425 |  |  |  | IC50 [1]: 986 nM |
| CN(C)CCC(c1ccc(C(F)(F)F)cc1)N1CCOCC1 (centres undefined) |  |  | 46.2 | 8.5 | 83.2 |  |
| C1=C(Cc2ccccc2)CCN(CCC(c2csc3ccccc23)N2CCCCC2)C1 (centres undefined) |  | 905 |  | 77.4 | 52.7 |  |
| CN(C)CCC(c1ccc(Cl)c(Cl)c1)N1CCCCC1 (centres undefined) | 634 | 546 |  |  |  | IC50 [1]: 602 nM |
| C1=C(Cc2ccccc2)CCN(CCC(c2csc3ccccc23)N2CCCC2)C1 (centres undefined) | 157 | 621 |  |  |  | IC50 [1]: 325 nM |
| CCN(CC)CCC(c1ccc(Cl)c(Cl)c1)N1CCCC1 (centres undefined) | 136 |  | 76.5 |  |  | IC50 [1]: 363 nM |
| CN(CCC(c1cc2ccccc2s1)N1CCOCC1)Cc1ccccc1 (centres undefined) |  |  | 30.3 | 41.9 | 37.8 |  |
| Clc1ccc(C(CCN2CC=C(Cc3ccccc3)CC2)N2CCCC2)cc1Cl (centres undefined) | 426 |  | 79.1 |  |  | IC50 [1]: 291 nM |
| C1=C(Cc2ccccc2)CCN(CCC(c2csc3ccccc23)N2CCOCC2)C1 (centres undefined) |  |  | 65.4 |  | 79.1 | IC50 [1]: 852 nM |
| CN(C)CCC(c1ccc(F)cc1)N1CCCC1 (centres undefined) |  |  | 70.2 | 46.6 | 68.9 |  |
| Cc1ccc(C(CCN(C)C)N2CCOCC2)cc1 (centres undefined) |  |  | 39.2 | 25.8 | 40.4 |  |
| CN(C)CCC(c1ccc(F)cc1F)N1CCOCC1 (centres undefined) |  |  | 55.6 | 50.7 | 19.4 |  |
| CN(C)CCC(c1ccc(Cl)c(Cl)c1)N1CCNCC1 (centres undefined) | 428 | 399 |  | 80.1 |  |  |
| Clc1ccc(C(CCN2CCOCC2)N2CCCC2)cc1Cl (centres undefined) | 68.9 | 389 |  |  |  | Activity (Rattus norvegicus [7]): Non-toxic; inhibition in vivo at 10 mg/kg (Rattus norvegicus [8]): 17%; IC50 [1]: 238 nM; inhibition in vivo at 5 mg/kg (Rattus norvegicus [9]): 12%; inhibition (Rattus norvegicus [10]): Dose-dependent effect; inhibition in vivo at 20 mg/kg (Rattus norvegicus [11]): 34% |
| CN(CCC(c1ccc(Cl)c(Cl)c1)N1CCOCC1)Cc1ccccc1 (centres undefined) |  |  | 35.6 | 3.4 | 50.6 |  |
| COc1ccc(C(CN(C)C)C2(O)CCCCC2)cc1 (centres undefined) [VENLAFAXINE] |  |  |  |  |  | inhibition in vivo at 30 mg/kg (Rattus norvegicus [12]): 14%; Activity (Rattus norvegicus [13]): Toxic |
| CN(C)CCC(c1cc2ccccc2s1)N1CCCC1 (centres undefined) | 495 | 401 |  |  |  | IC50 [1]: 863 nM |
| CN(C)CCC(c1ccc(F)cc1)N1CCOCC1 (centres undefined) |  |  | 50.7 | 6.4 | 74.2 |  |
| CN(C)CCC(c1ccc(Cl)cc1)N1CCOCC1 (centres undefined) |  |  | 58.5 | 35.7 | 52.5 |  |
| COc1ccc(C(CCN(C)C)N2CCOCC2)cc1 (centres undefined) |  |  | 25.9 | 22.9 | 29.3 |  |
| C1=C(Cc2ccccc2)CCN(CCC(c2csc3ccccc23)N2CCNCC2)C1 (centres undefined) | 635 |  | 73.9 | 83.9 |  |  |
| COc1ccc2cc(C(CCN(C)Cc3ccccc3)N3CCOCC3)ccc2c1Cl (centres undefined) |  |  | 47.3 | 2.5 | 49.5 |  |

Further lines, with some results ahead:

| IC50 [2] [nM] | IC50 [3] [nM] | inhibition [4] [%] | inhibition [5] [%] | inhibition [6] [%] | SMILES | further results |
| --- | --- | --- | --- | --- | --- | --- |
| 328 |  | 86.1 | 42 |  | CNCCC(c1ccc(F)cc1F)N1CCOCC1 (centres undefined) |  |
|  |  | 59.9 | 68.1 | 74 | Clc1ccc(C(CCN2CCCCC2)N2CCOCC2)cc1Cl (centres undefined) |  |
|  |  | 24.1 | 46.2 | 5.3 | CN(CCC(c1ccc(F)cc1F)N1CCOCC1)Cc1ccccc1 (centres undefined) |  |
|  |  | 73.8 | 54.4 | 4.9 | Clc1ccc(C(CCN2CCOCC2)N2CCOCC2)cc1Cl (centres undefined) |  |
|  |  | 57.6 | 37.1 | 77.4 | CN(C)CCC(c1ccc(C(F)(F)F)cc1)N1CCCC1 (centres undefined) |  |
|  |  | 79.9 | 79.5 | 73.5 | COc1ccc2cc(C(CCN3CC=C(Cc4ccccc4)CC3)N3CCCC3)ccc2c1Cl (centres undefined) |  |
| 2540 | 1190 |  | 56.8 |  | CN(C)CCC(c1csc2ccccc12)N1CCOCC1 (centres undefined) |  |
|  |  | 30.5 | 54.3 | 35.3 | CC1CCCN(C(CCN2CCOCC2)c2ccc(Cl)c(Cl)c2)C1 (centres undefined) |  |
|  |  | 34.9 | 36.6 | 19 | CCOC(=O)C1CCCN(C(CCN2CCOCC2)c2ccc(Cl)c(Cl)c2)C1 (centres undefined) |  |
| 206 | 501 |  |  |  | CN(C)CCC(c1ccc(Cl)c(Cl)c1)N1CCCC1 (centres undefined) | Activity (Rattus norvegicus [7]): Non-toxic; inhibition in vivo at 10 mg/kg (Rattus norvegicus [8]): 25%; IC50 [1]: 357 nM; inhibition in vivo at 5 mg/kg (Rattus norvegicus [9]): 18%; inhibition (Rattus norvegicus [10]): Dose-dependent effect; inhibition in vivo at 20 mg/kg (Rattus norvegicus [11]): 36% |
| 1460 | 449 |  | 66.8 |  | CN(C)CCC(c1cc2ccccc2s1)N1CCOCC1 (centres undefined) |  |
